From PubChem BioAssay
Vif imaging = blocks HIV Vif function. HEK293T cells, Vif self-association by quenched fluorescence, imaging, 24 h. inhibition, % at 7.49 µM. 340,000 tested, 0.35% active. AID 602346; in the data active = inhibition above about 50%, passing the limit was not always enough
PGC1a acetyl inh = modulators of PGC1a acetylation; 350,000 tested, 0.17% active; inhibition, % at 15.6 µM; U2OS PGC1a acetylation, AlphaScreen anti-acetyl-lysine; with virally co-expressed GCN5 acetyltransferase; AID 651687;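 active = every replicate shows inhibition of at least 40%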;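 also: 0% = neutral control wells and 100% = positive control wells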
rRNA inh HTS = inhibitors of bacterial rRNA selective over humanized ribosomes | E. coli WT GFP vs humanized-ribosome RFP mutants, fluorescence, 24 h; hits give low values; DMSO median 0, no signal -100 | GFP signal change (wild-type ribosome), % (test concentration not listed) | 350,000 tested, 1.6% active;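 active = significant combined selectivity score with lowered wild-type GFP, culture density cut under 30%, mutant RFP and density less affected; inactive = any of these conditions unmet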
FGF22 binding = shifts melting point of recombinant human FGF22; 340,000 tested, 1.5% active; AID 651658; Q9HCT0; activity (Tm shift, normalised), % at 9.99 µM; recombinant FGF22 thermal shift, SYPRO orange fluorescence; percent of sucrose octasulfate shift, DMSO zero;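 active = mean Tm shift, scaled 0 neutral to 100 positive control, at about 1.3% or above, every replicate too, limit read from the data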
Target sequence (Q9HCT0 whole entry, looked up): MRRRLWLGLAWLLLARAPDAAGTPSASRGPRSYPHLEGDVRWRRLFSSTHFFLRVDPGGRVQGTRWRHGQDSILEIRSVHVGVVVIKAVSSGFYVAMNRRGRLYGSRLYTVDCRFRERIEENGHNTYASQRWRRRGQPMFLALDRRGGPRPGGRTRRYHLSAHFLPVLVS
Cneo AK release = causes C. neoformans cell lysis; adenylate kinase release luminescence, 4 h; normalised: neutral wells 0, clomiphene wells 100; lysis activity, % at 15 µM; 360,000 tested, 0.2% active;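 active = mean lysis activity across replicates of at least 80%, whatever share of replicates individually reach that level; inactive = mean lysis activity below 80%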
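Schedule: static 4 h at 37 °C with compound, 1 h detection; system: C. neoformans cells; benchmarks: Clomiphene as positive control; buffer or medium: fresh YPD medium; measure: luminescence rise reflecting yeast cell lysis; measured by: luminescent adenylate kinase detection reagent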
PglD DTNB = inhibitors of Campylobacter jejuni PglD acetyltransferase; purified PglD enzyme, DTNB colorimetric CoA detection; inhibition, % at 12.5 µM; 360,000 tested, 0.098% active; AID 602405; in the data active = inhibition above about 16%, passing the limit was not always enough
* hit, by the source's call; nt = no result shown; ! = a repeat was not active. In the library only some 2.9% were active in any assay of this set; here they are far more common.

SMILES | Vif imaging | PGC1a acetyl inh | rRNA inh HTS | FGF22 binding | Cneo AK release | PglD DTNB
Cc1ccccc1S(=O)(=O)NCC[C@H]1CC[C@H](NC(=O)C2CCCCC2)[C@@H](CO)O1 | nt | 1 | -3 | 0 | 9 | -1
COc1cc(CC(=O)N(CC(C)C)C2CCS(=O)(=O)C2)cc(OC)c1OC (stereo not drawn) | 30 | -2 | 3 | 43* | 1 | -2
Cc1ccc(S(=O)(=O)N2CCN(C(=O)c3n[nH]c(=O)c4ccccc34)CC2)c(C)c1 | 53* | nt | -3 | 0 | 2 | 1
Cc1cc(=O)oc2cc(NS(=O)(=O)c3ccc(F)cc3)ccc12 | -9 | -2 | -22* | 0 | -5 | -1
CC(C)[C@H](NC(=O)c1ccccc1Cl)C(=O)OCC(=O)Nc1ccc(S(=O)(=O)N2CCOCC2)cc1 | 5 | 3 | 3 | 42 | 0 | -3
Cc1noc(C)c1NC(=O)N(C)C[C@H]1OCCCC[C@@H](C)Oc2ccc(NC(=O)Nc3cccc4ccccc34)cc2C(=O)N([C@@H](C)CO)C[C@H]1C | nt | 20 | -15* | 0 | 9 | -5
COc1ccccc1NC(=O)N1C[C@@H]2N[C@H](C1)C2c1ccc(-c2cccc(C(=O)N(C)C)c2)cc1 (stereo partly drawn) | nt | 0 | 0 | nt | nt | nt
S=C(NCCc1ccccc1)N/N=C/c1c(Cl)cccc1Cl | 3 | nt | nt | nt | nt | nt
CCOC(=O)C1CCCN(C(=O)c2ccc3c(c2)OCO3)C1 (stereo not drawn) | -1 | -4 | nt | nt | -5 | -6
O=C(COc1ccc(Cl)cc1Cl)c1ccc[nH]1 | -12 | -3 | -31* | 0 | -1 | 0
O=C(c1ccccc1)N1C[C@@H]2[C@H](c3ccccc31)[C@@H](CO)N2S(=O)(=O)c1ccccc1 | nt | 4 | -5 | -1 | -3 | 3
Oc1cccc(NC(=S)N=Nc2c(O)[nH]c3ccc(Br)cc23)c1 | 0 | -3 | -37* | 0 | -5 | 0
O=C(C[C@@H]1CC[C@H]2[C@@H](COC[C@@H](O)CN2C(=O)Nc2cc(Cl)cc(Cl)c2)O1)N1CCOCC1 | nt | -4 | -50 | 0 | 0 | 3
Cc1ccc(-c2c[n+](CC(=O)c3ccc(Br)cc3)c3n2CCCCC3)cc1 | -3 | 13 | -51 | 43 | nt | nt
COc1ccc(OC)c(C=Nc2ccccc2-c2nc3ccccc3[nH]2)c1 | -8 | nt | 11 | 0 | nt | nt
CC(C)NC(=O)Nc1ccc2c(c1)C(=O)N([C@@H](C)CO)C[C@@H](C)[C@@H](CN(C)C(=O)c1ccncc1)OCCCC[C@@H](C)O2 | nt | 3 | -4 | 0 | 111* | 2
C[C@H](CO)N1C[C@H](C)[C@@H](CN(C)C(=O)c2ccncc2)OCCCC[C@H](C)Oc2ccc(NC(=O)Cc3ccccc3)cc2C1=O | nt | -7 | -2 | 0 | 102* | -1
CCOC(=O)N1CCN(c2nc(-c3cccs3)nc3ccccc23)CC1 | -28 | nt | -4 | 0 | 3 | 0
CCCNC(=O)c1cc(C2CCCN(S(=O)(=O)c3cccc4cccnc34)C2)on1 (stereo not drawn) | 73* | 2 | -15* | 0 | -1 | 1
CC(=O)N1CC(C)Sc2ccc(S(=O)(=O)NCc3ccc(F)cc3)cc21 (stereo not drawn) | 1 | 7 | -26* | 0 | 1 | -6
COc1cccc(C(=O)Nc2ccc3c(c2)OC[C@H](C)N(CC2CC2)C[C@@H](C)[C@@H](OC)CN(C)C3=O)c1 | nt | 1 | 2 | 0 | 3 | -1
CNCC(=O)Nc1ccc(Cl)c(C(F)(F)F)c1 | 12 | nt | 12 | 43* | nt | nt
O=C([C@H]1[C@H](CO)[C@H]2Cn3c(ccc(C4=CCCC4)c3=O)[C@@H]1N2C(=O)c1ccncc1)N1CCOCC1 | nt | nt | 3 | 0 | -3 | -2
Cc1ccc(C)c2sc(NC(=O)CN3C(=O)CCC3=O)nc12 | 5 | 14 | -18 | 43* | 8 | -4
CN(C)c1nc(NCc2ccccc2)nc(SCC(=O)Nc2ccc(Cl)c(Cl)c2)n1 | -5 | -3 | nt | nt | 20 | -5
SMILES | Vif imaging | PGC1a acetyl inh | rRNA inh HTS | FGF22 binding | Cneo AK release | PglD DTNB
COc1cccc(/C=C/C(=O)OCC(=O)c2ccc3c(c2)NC(=O)CO3)c1OC | -8 | nt | -20* | 0 | 1 | 0
Cn1nc2c(c1C(=O)N1CCCC(C(=O)c3cc(F)ccc3F)C1)CCCC2 (stereo not drawn) | -1 | nt | 1 | 43* | nt | nt
CC(C)NC(=O)N(C)C[C@@H]1OCCCC[C@H](C)Oc2ccc(NS(=O)(=O)c3cccs3)cc2C(=O)N([C@H](C)CO)C[C@@H]1C | nt | 9 | 0 | 0 | -1 | 0
COc1cccc(/C=N/Nc2nc(N3CCCC3)nc(N3CCCC3)n2)c1O | -7 | -4 | -18* | 0 | 0 | -2
COc1ccc(C(NC(=O)CNC(C)=O)C(=O)Nc2ccc3c(c2)OCCO3)cc1 (stereo not drawn) | 51* | -5 | nt | nt | -1 | 6
C[C@@H]1CCCCO[C@H](CN(C)CC2CCCCC2)[C@H](C)CN([C@@H](C)CO)C(=O)c2cc(NC(=O)Cc3ccccc3)ccc2O1 | nt | -8 | -6 | 0 | 0 | 2
Nc1ccc(C(=O)C(=O)c2ccc(N)cc2)cc1 | 12 | nt | 0 | 0 | -4 | 2
CCNC(=O)C[C@@H]1C=C[C@H](NS(=O)(=O)c2ccc(C)cc2)[C@@H](CO)O1 | nt | -15 | 0 | 0 | 0 | -1
CCC(=O)Nc1ccc(-c2nnc(SCc3ccc(C(=O)Nc4nccs4)cc3)n2CC)cc1 | 67* | nt | nt | nt | 3 | 6
C[C@H](CO)N1C[C@H](C)[C@H](CN(C)S(=O)(=O)c2ccc(F)cc2)Oc2ccc(NS(=O)(=O)c3ccc(Cl)cc3)cc2C1=O | nt | 8 | -2 | 0 | 102* | 2
C[C@@H]1CN([C@H](C)CO)C(=O)c2cccc(NS(=O)(=O)c3cn(C)cn3)c2O[C@H]1CN(C)S(=O)(=O)c1cccs1 | nt | 6 | 0 | 0 | 0 | -1
COc1ccccc1C#Cc1ccc([C@@H]2[C@H]3CN(CCC(F)(F)F)CCCCN3[C@H]2CO)cc1 | nt | -24 | -59 | 0 | 81* | 5
COc1ccc(NC(=O)NCc2ccco2)cc1OC | 3 | nt | 16 | 44* | nt | nt
CCOC(=O)C1(CCCc2ccccc2)CCN(Cc2nccn2CC)CC1 | -1 | nt | -21 | 43* | nt | nt
COc1cc(-c2nc(C)c(C(C)=O)n2O)ccc1OCC(=O)Nc1ccc(F)cc1 | 8 | nt | -10 | 0 | -1 | 3
C[C@@H]1CN([C@@H](C)CO)C(=O)c2cc(NC(=O)Nc3ccccc3)ccc2O[C@@H](C)CCCCO[C@H]1CN(C)Cc1ccncc1 | nt | -12 | -1 | 0 | 1 | -2
C[C@H](CO)N1C[C@H](C)[C@@H](CN(C)C(=O)Cc2ccccc2)OCCCC[C@H](C)Oc2ccc(NC(=O)c3ccccc3)cc2C1=O | nt | -16 | -3 | 0 | 0 | -3
O=C(O)CCCCCCCCCCP(=O)(c1ccccc1)c1ccccc1 | -1 | 5 | 1 | 0 | -1 | -10
CCN(C[C@H]1N[C@@](C)(C(=O)OC)[C@H]2C(=O)N(C)C(=O)[C@@H]12)C(=O)COC | 6 | nt | 12 | 43* | -1 | -1
